Several values for one entry are separate records, joined by “and”; a condition that tells them apart may be missing. Equal entries are not always repeated.
Test system: U2OS
Test: Multiplex assay against U2OS
Format: toxicity, cell-based
Details: human
How it was run: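 At seeding, live cells were stained with Hoechst33342, BioTracker Green Microtubule Cytoskeleton Dye, MitoTracker Red and Annexin V Alexa Fluor 680. After compound addition they were imaged on a CQ1 microscope at 37°C and 5% CO2, and CellPathfinder machine-learning gating sorted them into Hoechst high-intensity objects or normal cells, with normal cells further split into healthy, pyknosed or fragmented nuclei and pyknosed cells into mitotic or apoptotic. Tubulin, mitochondrial-mass and membrane-permeability phenotypes are given as per cents of cells with healthy nuclei.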

[1] = 12 h, 1 µM, compound concentration 1 uM
[2] = 12 h, 10 µM, compound concentration 10 uM
[3] = 24 h, 1 µM, compound concentration 1 uM
[4] = 24 h, 10 µM, compound concentration 10 uM
[5] = 48 h, 1 µM, compound concentration 1 uM
[6] = 48 h, 10 µM, compound concentration 10 uM

## O=C1c2c(Br)c(Br)c(Br)c(Br)c2C(=O)N1c1ncc[nH]1
[1]
  Population Apoptotic (%): 34.38% and 22.22%
  Population Fragmented Nuclei (%): 2.78% and 4.62%
  Population Healthy Nuclei (%): 88.33% and 79.77%
  Population Hoechst High Intensity Objects (%): 0%
  Population Membrane Permeable-Phenotype (%): 2.52% and 6.52%
  Population Mitochondria Different-Phenotype (%): 0.94% and 6.52%
  Population Mitotic Cells (%): 65.62% and 77.78%
  Population Normal (%): 100%
  Population Pyknosed Nuclei (%): 8.89% and 15.61%
  Population Tubulin-Different-Phenotype (%): 1.26% and 0.72%
  Total Cell Count: 360 and 173
[2]
  Population Apoptotic (%): 30.95% and 44.44%
  Population Fragmented Nuclei (%): 1.83% and 1.43%
  Population Healthy Nuclei (%): 88.58% and 85.71%
  Population Hoechst High Intensity Objects (%): 0%
  Population Membrane Permeable-Phenotype (%): 0.77% and 1.67%
  Population Mitochondria Different-Phenotype (%): 0% and 5%
  Population Mitotic Cells (%): 69.05% and 55.56%
  Population Normal (%): 100%
  Population Pyknosed Nuclei (%): 9.59% and 12.86%
  Population Tubulin-Different-Phenotype (%): 0.77% and 0.83%
[3]
  Population Apoptotic (%): 47.37% and 28.12%
  Population Fragmented Nuclei (%): 1.69% and 4.85%
  Population Healthy Nuclei (%): 90.27% and 81.06%
  Population Hoechst High Intensity Objects (%): 0.21% and 0%
  Population Membrane Permeable-Phenotype (%): 1.17% and 4.35%
  Population Mitochondria Different-Phenotype (%): 0.47% and 3.8%
  Population Mitotic Cells (%): 52.63% and 71.88%
  Population Normal (%): 99.79% and 100%
  Population Pyknosed Nuclei (%): 8.03% and 14.1%
  Population Tubulin-Different-Phenotype (%): 1.41% and 1.63%
  Total Cell Count: 474 and 227
[4]
  Population Apoptotic (%): 43.1% and 37.93%
  Population Fragmented Nuclei (%): 1.95% and 1.6%
  Population Healthy Nuclei (%): 88.62% and 82.89%
  Population Hoechst High Intensity Objects (%): 0%
  Population Membrane Permeable-Phenotype (%): 0.73% and 3.87%
  Population Mitochondria Different-Phenotype (%): 0% and 3.87%
  Population Mitotic Cells (%): 56.9% and 62.07%
  Population Normal (%): 100%
  Population Pyknosed Nuclei (%): 9.43% and 15.51%
  Population Tubulin-Different-Phenotype (%): 0% and 0.65%
[5]
  Population Apoptotic (%): 46.91% and 35.59%
  Population Fragmented Nuclei (%): 2.45% and 2.79%
  Population Healthy Nuclei (%): 88.91% and 82.23%
  Population Hoechst High Intensity Objects (%): 0%
  Population Membrane Permeable-Phenotype (%): 1.56% and 1.23%
  Population Mitochondria Different-Phenotype (%): 0.24% and 3.09%
  Population Mitotic Cells (%): 53.09% and 64.41%
  Population Normal (%): 100%
  Population Pyknosed Nuclei (%): 8.64% and 14.97%
  Population Tubulin-Different-Phenotype (%): 0.84% and 0.31%
  Total Cell Count: 938 and 394
[6]
  Population Apoptotic (%): 50.54% and 55.88%
  Population Fragmented Nuclei (%): 4.81% and 1.63%
  Population Healthy Nuclei (%): 86.74% and 87.25%
  Population Hoechst High Intensity Objects (%): 0%
  Population Membrane Permeable-Phenotype (%): 0.31% and 3.37%
  Population Mitochondria Different-Phenotype (%): 0% and 1.12%
  Population Mitotic Cells (%): 49.46% and 44.12%
  Population Normal (%): 100%
  Population Pyknosed Nuclei (%): 8.45% and 11.11%
  Population Tubulin-Different-Phenotype (%): 0.31% and 1.87%

## COCCNc1nc2ccc(C#CC3(O)CCCCC3)cc2n1-c1ccnc(N)n1
[1]
  Population Apoptotic (%): 53.85% and 25%
  Population Fragmented Nuclei (%): 1.38% and 4.59%
  Population Healthy Nuclei (%): 91.46% and 77.06%
  Population Hoechst High Intensity Objects (%): 0%
  Population Membrane Permeable-Phenotype (%): 0.9% and 4.76%
  Population Mitochondria Different-Phenotype (%): 0% and 4.76%
  Population Mitotic Cells (%): 46.15% and 75%
  Population Normal (%): 100%
  Population Pyknosed Nuclei (%): 7.16% and 18.35%
  Population Tubulin-Different-Phenotype (%): 0.6% and 0%
[2]
  Population Apoptotic (%): 38.46% and 41.03%
  Population Fragmented Nuclei (%): 1.89% and 3.8%
  Population Healthy Nuclei (%): 82.78% and 75%
  Population Hoechst High Intensity Objects (%): 0%
  Population Membrane Permeable-Phenotype (%): 8.26% and 7.25%
  Population Mitotic Cells (%): 61.54% and 58.97%
  Population Normal (%): 100%
  Population Pyknosed Nuclei (%): 15.33% and 21.2%
  Population Tubulin-Different-Phenotype (%): 15.38% and 10.87%
  Total Cell Count: 424 and 184
[3]
  Population Apoptotic (%): 34.62% and 40%
  Population Fragmented Nuclei (%): 0.86% and 3.12%
  Population Healthy Nuclei (%): 87.96% and 85.16%
  Population Hoechst High Intensity Objects (%): 0%
  Population Membrane Permeable-Phenotype (%): 0.49% and 4.59%
  Population Mitochondria Different-Phenotype (%): 0.24% and 2.75%
  Population Mitotic Cells (%): 65.38% and 60%
  Population Normal (%): 100%
  Population Pyknosed Nuclei (%): 11.18% and 11.72%
  Population Tubulin-Different-Phenotype (%): 0.73% and 0%
[4]
  Population Apoptotic (%): 27.97% and 41.07%
  Population Fragmented Nuclei (%): 1.32% and 3.03%
  Population Healthy Nuclei (%): 76.5% and 68.69%
  Population Hoechst High Intensity Objects (%): 0%
  Population Membrane Permeable-Phenotype (%): 2.7% and 6.62%
  Population Mitotic Cells (%): 72.03% and 58.93%
  Population Normal (%): 100%
  Population Pyknosed Nuclei (%): 22.18% and 28.28%
  Population Tubulin-Different-Phenotype (%): 15.72% and 8.82%
  Total Cell Count: 532 and 198
[5]
  Population Apoptotic (%): 38.1% and 52%
  Population Fragmented Nuclei (%): 2.24% and 2.58%
  Population Healthy Nuclei (%): 88.37% and 84.54%
  Population Hoechst High Intensity Objects (%): 0%
  Population Membrane Permeable-Phenotype (%): 0.63% and 0.61%
  Population Mitochondria Different-Phenotype (%): 0% and 2.44%
  Population Mitotic Cells (%): 61.9% and 48%
  Population Normal (%): 100%
  Population Pyknosed Nuclei (%): 9.4% and 12.89%
  Population Tubulin-Different-Phenotype (%): 1.14% and 1.22%
[6]
  Population Apoptotic (%): 45.97% and 47.78%
  Population Fragmented Nuclei (%): 2.08% and 1.2%
  Population Healthy Nuclei (%): 81.79% and 62.65%
  Population Hoechst High Intensity Objects (%): 0%
  Population Membrane Permeable-Phenotype (%): 2.38% and 2.56%
  Population Mitotic Cells (%): 54.03% and 52.22%
  Population Normal (%): 100%
  Population Pyknosed Nuclei (%): 16.12% and 36.14%
  Population Tubulin-Different-Phenotype (%): 13.35% and 7.69%

## CC(C)(C)c1ccc(CSc2cnn(C(C)(C)C)c(=O)c2Cl)cc1 [PYRIDABEN]
[1]
  Population Apoptotic (%): 79% and 63%
  Population Fragmented Nuclei (%): 28% and 11%
  Population Healthy Nuclei (%): 61% and 81%
  Population Hoechst High Intensity Objects (%): 3% and 0%
  Population Membrane Permeable-Phenotype (%): 3% and 4%
  Population Mitochondria Different-Phenotype (%): 1%
  Population Mitotic Cells (%): 20% and 36%
  Population Normal (%): 97% and 99%
  Population Pyknosed Nuclei (%): 9% and 7%
  Population Tubulin-Different-Phenotype (%): 2% and 3%
  Total Cell Count: 267 and 152
[2]
  Population Apoptotic (%): 83% and 87%
  Population Fragmented Nuclei (%): 28% and 15%
  Population Healthy Nuclei (%): 57% and 73%
  Population Hoechst High Intensity Objects (%): 1% and 0%
  Population Membrane Permeable-Phenotype (%): 5%
  Population Mitochondria Different-Phenotype (%): 5% and 2%
  Population Mitotic Cells (%): 16% and 12%
  Population Normal (%): 98% and 100%
  Population Pyknosed Nuclei (%): 14% and 11%
  Population Tubulin-Different-Phenotype (%): 3% and 2%
  Total Cell Count: 209 and 141
[3]
  Population Apoptotic (%): 83% and 100%
  Population Fragmented Nuclei (%): 28% and 19%
  Population Healthy Nuclei (%): 58% and 75%
  Population Hoechst High Intensity Objects (%): 1% and 2%
  Population Membrane Permeable-Phenotype (%): 4% and 3%
  Population Mitochondria Different-Phenotype (%): 1%
  Population Mitotic Cells (%): 16% and 0%
  Population Normal (%): 98% and 97%
  Population Pyknosed Nuclei (%): 13% and 5%
  Population Tubulin-Different-Phenotype (%): 1%
  Total Cell Count: 286 and 186
[4]
  Population Apoptotic (%): 80%
  Population Fragmented Nuclei (%): 22% and 19%
  Population Healthy Nuclei (%): 61% and 68%
  Population Hoechst High Intensity Objects (%): 2% and 1%
  Population Membrane Permeable-Phenotype (%): 8% and 6%
  Population Mitochondria Different-Phenotype (%): 3% and 1%
  Population Mitotic Cells (%): 19% and 20%
  Population Normal (%): 97% and 98%
  Population Pyknosed Nuclei (%): 15% and 12%
  Population Tubulin-Different-Phenotype (%): 6% and 2%
  Total Cell Count: 234 and 167
[5]
  Population Apoptotic (%): 76% and 84%
  Population Fragmented Nuclei (%): 26% and 19%
  Population Healthy Nuclei (%): 63% and 70%
  Population Hoechst High Intensity Objects (%): 3% and 6%
  Population Membrane Permeable-Phenotype (%): 6% and 5%
  Population Mitochondria Different-Phenotype (%): 3%
  Population Mitotic Cells (%): 23% and 15%
  Population Normal (%): 96% and 93%
  Population Pyknosed Nuclei (%): 9%
  Population Tubulin-Different-Phenotype (%): 3% and 2%
  Total Cell Count: 361 and 212
[6]
  Population Apoptotic (%): 90% and 95%
  Population Fragmented Nuclei (%): 20% and 16%
  Population Healthy Nuclei (%): 64% and 70%
  Population Hoechst High Intensity Objects (%): 4% and 3%
  Population Membrane Permeable-Phenotype (%): 9% and 5%
  Population Mitochondria Different-Phenotype (%): 4% and 6%
  Population Mitotic Cells (%): 10% and 4%
  Population Normal (%): 95% and 96%
  Population Pyknosed Nuclei (%): 14% and 13%
  Population Tubulin-Different-Phenotype (%): 6% and 4%
  Total Cell Count: 280 and 191
